Calls of active or inactive are those of the source. The calls are words filed in the database; no cut-off is given here.
What was measured:
DNA topoisomerase 2-beta [1] = molecular target: T1, DNA topoisomerase 2-beta (Homo sapiens, UniProt Q02880); experiment: Inhibition of human topoisomerase IIB by sandwich ELISA
DNA topoisomerase 2-beta [2] = molecular target: T1, DNA topoisomerase 2-beta; experiment: Inhibition of human topoisomerase IIB-mediated DNA fragmentation
[3] = (§1) Growth inhibition of human HNO 97 cells at 100 ug/ml measured after 48 hrs by SRB assay relative to control; format: functional, HNO 97 cell line; settings: HNO 97, 48 h, pooled result: one value given for 15 cell lines, strains, targets or settings, read-out: GI
Summary of the method: (§2)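 SRB screen on fifteen human cancer lines. Cells seeded at 3×10^3 per well and left 24 h to attach. A single concentration of 100 µg/mL was tested in triplicate wells for 48 h, with 1% v/v DMSO as vehicle control. Cells fixed in 20% TCA, stained with 0.4% SRB and read at 570 nm. Survival fraction = OD treated/OD control.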

HEp-2 = experiment: Growth inhibition of human HEp-2 cells at 100 ug/ml measured after 48 hrs by SRB assay relative to control; format: functional; settings: dose 100.0 µg/ml, pooled result: one value given for 15 cell lines, strains, targets or settings; summary of the method: as §2
Tubulin (Homo sapiens) = Tubulin (Homo sapiens) (UniProt P68371+Q9H4B7+P0DPH7+P68366+Q13509+Q71U36+P04350+Q3ZCM7+P07437+P68363+Q9BQE3+Q6PEY2+Q13885+Q9BVA1+Q9BUF5); experiment: (§3) Inhibition of [3H]-colchicine binding to biotinylated-tubulin (unknown origin) measured after 45 mins by scintillation counting analysis; format: protein-complex assay
Summary of the method: (§4)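 Scintillation proximity assay run at 37 °C. Incubated 45 min at 37 °C, then the plate was read and percent inhibition calculated from raw counts.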

FaDu = experiment: Growth inhibition of human FaDu cells at 100 ug/ml measured after 48 hrs by SRB assay relative to control; format: functional; settings: dose 100.0 µg/ml, pooled result: one value given for 15 cell lines, strains, targets or settings; summary of the method: as §2
MDA-MB-468 = experiment: Growth inhibition of human MDA-MB-468 cells at 100 ug/ml measured after 48 hrs by SRB assay relative to control; format: functional; settings: dose 100.0 µg/ml, pooled result: one value given for 15 cell lines, strains, targets or settings; summary of the method: as §2
A-431 = experiment: Growth inhibition of human A-431 cells at 100 ug/ml measured after 48 hrs by SRB assay relative to control; format: functional; settings: dose 100.0 µg/ml, pooled result: one value given for 15 cell lines, strains, targets or settings; summary of the method: as §2
HepG2 = experiment: Growth inhibition of human HepG2 cells at 100 ug/ml measured after 48 hrs by SRB assay relative to control; format: functional; settings: dose 100.0 µg/ml, pooled result: one value given for 15 cell lines, strains, targets or settings; summary of the method: as §2
NCI-H1299 = experiment: Growth inhibition of human NCI-H1299 cells at 100 ug/ml measured after 48 hrs by SRB assay relative to control; format: functional; settings: dose 100.0 µg/ml, pooled result: one value given for 15 cell lines, strains, targets or settings; summary of the method: as §2
A-375 = experiment: Growth inhibition of human A-375 cells at 100 ug/ml measured after 48 hrs by SRB assay relative to control; format: functional; settings: dose 100.0 µg/ml, pooled result: one value given for 15 cell lines, strains, targets or settings; summary of the method: as §2
HeLa = experiment: Growth inhibition of human HeLa cells at 100 ug/ml measured after 48 hrs by SRB assay relative to control; format: functional; settings: dose 100.0 µg/ml, pooled result: one value given for 15 cell lines, strains, targets or settings; summary of the method: as §2
A549 = experiment: Growth inhibition of human A549 cells at 100 ug/ml measured after 48 hrs by SRB assay relative to control; format: functional; settings: dose 100.0 µg/ml, pooled result: one value given for 15 cell lines, strains, targets or settings; summary of the method: as §2
PC-3 = experiment: Growth inhibition of human PC-3 cells at 100 ug/ml measured after 48 hrs by SRB assay relative to control; format: functional; settings: dose 100.0 µg/ml, pooled result: one value given for 15 cell lines, strains, targets or settings; summary of the method: as §2
Caco-2 = experiment: Growth inhibition of human Caco-2 cells at 100 ug/ml measured after 48 hrs by SRB assay relative to control; format: functional; settings: dose 100.0 µg/ml, pooled result: one value given for 15 cell lines, strains, targets or settings; summary of the method: as §2
HNO 97 cell line = experiment: as §1; format: functional; settings: dose 100.0 µg/ml, pooled result: one value given for 15 cell lines, strains, targets or settings; summary of the method: as §2
HN = experiment: Growth inhibition of human HN cells at 100 ug/ml measured after 48 hrs by SRB assay relative to control; format: functional; settings: dose 100.0 µg/ml, pooled result: one value given for 15 cell lines, strains, targets or settings; summary of the method: as §2
HCT-116 = experiment: Growth inhibition of human HCT-116 cells at 100 ug/ml measured after 48 hrs by SRB assay relative to control; format: functional; settings: dose 100.0 µg/ml, pooled result: one value given for 15 cell lines, strains, targets or settings; summary of the method: as §2
MCF7 = experiment: Growth inhibition of human MCF7 cells at 100 ug/ml measured after 48 hrs by SRB assay relative to control; format: functional; settings: dose 100.0 µg/ml, pooled result: one value given for 15 cell lines, strains, targets or settings; summary of the method: as §2
Tubulin = experiment: as §3; format: protein-complex assay, Homo sapiens; summary of the method: as §4

T1 sequence (Q02880 whole entry, the tested form may be a part): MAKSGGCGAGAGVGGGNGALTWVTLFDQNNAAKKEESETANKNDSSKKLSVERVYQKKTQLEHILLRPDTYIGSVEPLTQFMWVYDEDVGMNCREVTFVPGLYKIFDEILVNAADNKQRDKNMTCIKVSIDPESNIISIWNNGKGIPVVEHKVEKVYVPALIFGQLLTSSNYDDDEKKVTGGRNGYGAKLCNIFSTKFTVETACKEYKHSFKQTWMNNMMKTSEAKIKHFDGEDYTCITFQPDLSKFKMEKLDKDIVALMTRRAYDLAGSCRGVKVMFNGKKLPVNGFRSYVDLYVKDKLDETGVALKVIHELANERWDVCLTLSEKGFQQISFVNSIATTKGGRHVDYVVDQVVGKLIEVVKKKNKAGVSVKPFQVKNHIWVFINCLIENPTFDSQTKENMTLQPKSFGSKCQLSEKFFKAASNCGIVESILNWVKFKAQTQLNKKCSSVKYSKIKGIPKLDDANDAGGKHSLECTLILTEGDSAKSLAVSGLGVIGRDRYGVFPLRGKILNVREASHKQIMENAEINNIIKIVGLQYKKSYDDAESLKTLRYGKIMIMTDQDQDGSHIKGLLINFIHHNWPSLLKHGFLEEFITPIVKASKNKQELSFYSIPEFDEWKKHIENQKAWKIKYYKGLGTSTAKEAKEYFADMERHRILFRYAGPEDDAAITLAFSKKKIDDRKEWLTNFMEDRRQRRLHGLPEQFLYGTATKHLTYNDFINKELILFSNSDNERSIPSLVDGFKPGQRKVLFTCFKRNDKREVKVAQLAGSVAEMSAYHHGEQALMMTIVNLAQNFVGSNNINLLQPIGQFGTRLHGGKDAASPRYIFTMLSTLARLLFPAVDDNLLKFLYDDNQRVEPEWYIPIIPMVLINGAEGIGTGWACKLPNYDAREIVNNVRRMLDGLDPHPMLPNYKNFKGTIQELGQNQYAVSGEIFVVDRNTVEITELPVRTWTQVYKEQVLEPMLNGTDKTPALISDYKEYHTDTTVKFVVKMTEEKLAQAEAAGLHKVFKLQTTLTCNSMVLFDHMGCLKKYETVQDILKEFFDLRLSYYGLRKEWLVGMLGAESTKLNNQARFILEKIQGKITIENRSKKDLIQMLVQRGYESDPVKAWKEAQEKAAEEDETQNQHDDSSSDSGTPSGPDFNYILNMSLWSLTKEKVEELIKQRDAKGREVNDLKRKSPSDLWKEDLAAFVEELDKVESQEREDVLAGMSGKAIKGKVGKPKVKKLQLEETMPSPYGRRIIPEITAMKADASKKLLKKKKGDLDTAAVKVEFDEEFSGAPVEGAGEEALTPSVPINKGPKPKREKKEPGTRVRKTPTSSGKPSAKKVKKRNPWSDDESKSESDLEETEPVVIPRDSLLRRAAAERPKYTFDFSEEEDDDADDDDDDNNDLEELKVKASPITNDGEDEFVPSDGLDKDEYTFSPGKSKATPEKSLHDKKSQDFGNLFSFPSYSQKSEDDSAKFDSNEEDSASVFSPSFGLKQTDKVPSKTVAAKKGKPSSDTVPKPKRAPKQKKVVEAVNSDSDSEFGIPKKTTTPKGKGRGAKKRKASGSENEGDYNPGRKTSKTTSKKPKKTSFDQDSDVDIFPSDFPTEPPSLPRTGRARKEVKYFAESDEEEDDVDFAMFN

Row | inhibition (DNA topoisomerase 2-beta [2]) | inhibition (DNA topoisomerase 2-beta [1]) | Compound | growth inhibition (GI) (HEp-2) | growth inhibition (GI) (FaDu) | growth inhibition (GI) (MDA-MB-468) | growth inhibition (GI) (A-431) | growth inhibition (GI) (HepG2) | growth inhibition (GI) (NCI-H1299) | growth inhibition (GI) (A-375) | growth inhibition (GI) (HeLa) | growth inhibition (GI) (A549) | growth inhibition (GI) (PC-3) | growth inhibition (GI) (Caco-2) | growth inhibition (GI) (HNO 97 cell line) | growth inhibition (GI) (HN) | growth inhibition (GI) (HCT-116) | growth inhibition (GI) (MCF7) | other results
1 | Active |  | COc1cccc2c1C(=O)c1c(O)c3c(c(O)c1C2=O)C[C@@](O)(C(=O)CO)C[C@@H]3O[C@H]1C[C@H](N)[C@H](O)[C@H](C)O1 [DOXORUBICIN] |  |  |  |  |  |  |  |  |  |  |  |  |  |  |  | IC50 (DNA topoisomerase 2-beta [1]): 12.7 µM; inhibition of growth at 100 µg/mL [3]: 70.2%
2 | Active | Active | O=C1c2c(Br)c(Br)c(Br)c(Br)c2C(=O)N1c1nnn[nH]1 | Active | Active | Active | Active | Active | Active | Active | Active | Active | Active | Active | Active | Active | Active | Active | inhibition (Tubulin (Homo sapiens)): Active
3 | Active | Active; Weak Inhibition Observed | O=C(O)[C@H](Cc1c[nH]c2ccccc12)N1C(=O)c2c(Br)c(Br)c(Br)c(Br)c2C1=O |  |  |  |  |  |  |  |  |  |  |  |  |  |  |  | inhibition of growth at 100 µg/mL [3]: 75.1%
4 | Active |  | COc1cc([C@@H]2c3cc4c(cc3[C@@H](O[C@@H]3O[C@@H]5CO[C@@H](C)O[C@H]5[C@H](O)[C@H]3O)[C@H]3COC(=O)[C@H]23)OCO4)cc(OC)c1O |  |  |  |  |  |  |  |  |  |  |  |  |  |  |  | 
5 | Active | Active | CC(=O)n1c(-c2ccc(N3C(=O)c4c(Br)c(Br)c(Br)c(Br)c4C3=O)cc2)nc2ccccc21 | Active | Active | Active | Active | Active | Active | Active | Active | Active | Active | Active | Active | Active | Active | Active | IC50 (Tubulin): 6.94 µM
6 | Active | Active | O=C1c2c(Br)c(Br)c(Br)c(Br)c2C(=O)N1c1nnc[nH]1 | Active | Active | Active | Active | Active | Active | Active | Active | Active | Active | Active | Active | Active | Active | Active | inhibition (Tubulin (Homo sapiens)): Active; Weak Inhibition Observed

Continued, compound first:

Row | Compound | inhibition (DNA topoisomerase 2-beta [2]) | inhibition (DNA topoisomerase 2-beta [1]) | growth inhibition (GI) (HEp-2) | growth inhibition (GI) (FaDu) | growth inhibition (GI) (MDA-MB-468) | growth inhibition (GI) (A-431) | growth inhibition (GI) (HepG2) | growth inhibition (GI) (NCI-H1299) | growth inhibition (GI) (A-375) | growth inhibition (GI) (HeLa) | growth inhibition (GI) (A549) | growth inhibition (GI) (PC-3) | growth inhibition (GI) (Caco-2) | growth inhibition (GI) (HNO 97 cell line) | growth inhibition (GI) (HN) | growth inhibition (GI) (HCT-116) | growth inhibition (GI) (MCF7) | other results
7 | CC(=O)N1C(=O)c2c(Br)c(Br)c(Br)c(Br)c2C1=O |  |  | Active | Active | Active | Active | Active | Active | Active | Active | Active | Active | Active | Active | Active | Active | Active | 
8 | CC(=O)N(NC(=S)NN1C(=O)c2c(Br)c(Br)c(Br)c(Br)c2C1=O)C(C)=O |  |  | Active | Active | Active | Active | Active | Active | Active | Active | Active | Active | Active | Active | Active | Active | Active | 
9 | CC(=O)NC(=S)NN1C(=O)c2c(Br)c(Br)c(Br)c(Br)c2C1=O |  |  | Active | Active | Active | Active | Active | Active | Active | Active | Active | Active | Active | Active | Active | Active | Active | 
10 | O=C1c2c(Br)c(Br)c(Br)c(Br)c2C(=O)N1c1ccc([Se][Se]c2ccc(N3C(=O)c4c(Br)c(Br)c(Br)c(Br)c4C3=O)cc2)cc1 |  |  | Active | Active | Active | Active | Active | Active | Active | Active | Active | Active | Active | Active | Active | Active | Active | 
11 | O=C1CCC(N2C(=O)c3c(Br)c(Br)c(Br)c(Br)c3C2=O)C(=O)O1 (stereo unspecified) |  |  | Active; Weak Inhibition Observed | Active; Weak Inhibition Observed | Active; Weak Inhibition Observed | Active; Weak Inhibition Observed | Active; Weak Inhibition Observed | Active; Weak Inhibition Observed | Active; Weak Inhibition Observed | Active; Weak Inhibition Observed | Active; Weak Inhibition Observed | Active; Weak Inhibition Observed | Active; Weak Inhibition Observed | Active; Weak Inhibition Observed | Active; Weak Inhibition Observed | Active; Weak Inhibition Observed | Active; Weak Inhibition Observed | 
